Assay [1] deals with Hepatitis C virus. Put plainly: Antiviral activity against HCV genotype 1b Con1 harboring HCV genotype 1a H77 NS3 R155K mutant infected in human HuH7 cells assessed as inhibition of viral replication after 96 hrs by luciferase reporter gene assay. The following applies: genotype 1b Con1, Huh-7, 96 h. Type of assay: functional, cell-based, Hepacivirus hominis.
The test system of assay [2] is Hepatitis C virus. Put plainly: Antiviral activity against HCV genotype 1b Con1 harboring HCV genotype 1a H77 NS3 A156T mutant infected in human HuH7 cells assessed as inhibition of viral replication after 96 hrs by luciferase reporter gene assay. Type of assay: functional, cell-based, Hepacivirus hominis. The following applies: genotype 1b Con1, Huh-7, 96 h. On the technique in general: A reporter such as luciferase makes a cellular process visible.

For assay [3], the target named is Hepatitis C virus serine protease, NS3/NS4A (Hepatitis C virus, UniProt A3EZI9+D2K2A8, D168A). Nature of the assay: Inhibition of HCV genotype 1a NS3/4A protease D168A mutant using Ac-DE-Dap(QXL 520)-EE-Abu-psi-[COO]AS-C(5-FAMsp)-NH2 as substrate preincubated for 1 hr followed by substrate addition. Details: species or system Hepatitis C virus subtype 1a. An outline of the steps:
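NS3/4A protease domain at 2 nM pre-incubated 1 h at room temperature with increasing inhibitor (at least 12 concentrations) in 50 mM Tris, 5% glycerol, 10 mM DTT, 0.6 mM LDAO, 4% DMSO. Reaction started with FRET substrate (final 200 nM), monitored kinetically (ex 485/em 530 nm). Three independent data sets; global Morrison fit for Ki.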

A short description of assay [4]: Inhibition of HCV genotype 1a NS3/4A protease using Ac-DE-Dap(QXL 520)-EE-Abu-psi-[COO]AS-C(5-FAMsp)-NH2 as substrate preincubated for 1 hr followed by substrate addition. Further details: species or system Hepatitis C virus subtype 1a. In a few lines: (§1)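 Protease domain at 2 nM preincubated 1 h at room temperature with inhibitor titrations (at least 12 concentrations) in 50 mM Tris, 5% glycerol, 10 mM DTT, 0.6 mM LDAO, 4% DMSO. Reaction started with fluorogenic substrate (200 nM final) and followed kinetically (ex 485/em 530 nm). Three independent data sets, fit globally to the Morrison equation for Ki.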

Assay [5] has as its system Hepatitis C virus. Nature of the assay: Antiviral activity against HCV genotype 1b Con1 harboring HCV genotype 1a H77 NS3 D168A mutant infected in human HuH7 cells assessed as inhibition of viral replication after 96 hrs by luciferase reporter gene assay. Particulars: genotype 1b Con1, Huh-7, 96 h. Type of assay: functional, cell-based, Hepacivirus hominis.
A short description of assay [6]: Inhibition of HCV genotype 3a NS3/4A protease using Ac-DE-Dap(QXL520)-EE-Abu-psi-[COO]AS-C(5-FAMsp)-NH2 as substrate preincubated for 1 hr followed by substrate addition. Details: species or system Hepatitis C virus subtype 3a. In a few lines:
as §1

Assay [7] relates to Hepatitis C virus. Nature of the assay: Antiviral activity against HCV genotype 1b Con1 harboring HCV genotype 1a H77 NS3 infected in human HuH7 cells assessed as inhibition of viral replication after 96 hrs by luciferase reporter gene assay. Type of assay: functional, cell-based, Hepacivirus hominis. The following applies: genotype 1b Con1, Huh-7, 96 h.
Assay [8] deals with Hepatitis C virus. Put plainly: Antiviral activity against HCV genotype 1b Con1 harboring HCV genotype 1a H77 NS3 D168V mutant infected in human HuH7 cells assessed as inhibition of viral replication after 96 hrs by luciferase reporter gene assay. Type of assay: functional, cell-based, Hepacivirus hominis. Particulars: genotype 1b Con1, Huh-7, 96 h.

This note sets out measurements from ChEMBL document CHEMBL4011627, “Hepatitis C Virus NS3/4A Protease Inhibitors Incorporating Flexible P2 Quinoxalines Target Drug Resistant Viral Variants” (J Med Chem, 2017).

One may read the EC50 as the concentration at which the effect is half-maximal. The term Ki denotes the dissociation constant of the complex between target and ligand, obtained from inhibition or displacement. A low value points to higher affinity. Take `CCc1nc2ccc(OC)cc2nc1O[C@@H]1C[C@H]2C(=O)N[C@]3(C(=O)NS(=O)(=O)C4(C)CC4)C[C@H]3/C=C\CCCCC[C@H](NC(=O)OC(C)(C)C)C(=O)N2C1`: the EC50 in the assay with Hepatitis C virus [1] was found to be 1.8 nM; in the assay with Hepatitis C virus [2], 4.52 nM; in the assay on Hepatitis C virus [5], 4.97 nM; in the assay with Hepatitis C virus [7], 0.43 nM; in the assay with Hepatitis C virus [8] it was 6.42 nM. The Ki in assay [3] worked out at 55.2 nM; in assay [4], 1.82 nM; in assay [6], 171 nM.

With `CCc1nc2ccc(OC)cc2nc1O[C@@H]1C[C@H]2C(=O)N[C@]3(C(=O)NS(=O)(=O)C4(C)CC4)C[C@H]3/C=C\CCCCC[C@H](NC(=O)OC3CCCC3)C(=O)N2C1`, the EC50 in the assay with Hepatitis C virus [1] worked out at 2.07 nM; in the assay on Hepatitis C virus [2], 10.6 nM; with Hepatitis C virus [5] it was 3.45 nM; with Hepatitis C virus [7], 0.16 nM; with Hepatitis C virus [8], 7.08 nM. The values for the inhibitory constant (Ki) in assay [3], in assay [4] and in assay [6] were 55.2 nM, 1.37 nM and 186 nM, respectively.

In the case of `CCc1nc2ccc(OC)cc2nc1O[C@@H]1C[C@H]2C(=O)N[C@]3(C(=O)NS(=O)(=O)C4CC4)C[C@H]3/C=C\CCCCC[C@H](NC(=O)OC(C)(C)C)C(=O)N2C1`, the EC50 is 1.75 nM with Hepatitis C virus [1]; 9.65 nM in the assay on Hepatitis C virus [2]; 6.31 nM in the assay on Hepatitis C virus [5]; 0.33 nM in the assay on Hepatitis C virus [7]; 9.1 nM with Hepatitis C virus [8]. The results for the Ki in assay [3], in assay [4] and in assay [6] were 82.4 nM, 3.29 nM and 204 nM, respectively.

Take `CCc1nc2ccc(OC)cc2nc1O[C@@H]1C[C@H]2C(=O)N[C@]3(C(=O)NS(=O)(=O)C4CC4)C[C@H]3/C=C\CCCCC[C@H](NC(=O)OC3CCCC3)C(=O)N2C1`: the EC50 in the assay with Hepatitis C virus [1] was 2.08 nM; in the assay on Hepatitis C virus [2] it was 11.8 nM; in the assay on Hepatitis C virus [5], 3.6 nM; in the assay on Hepatitis C virus [7], 0.14 nM; in the assay with Hepatitis C virus [8] it was 11.9 nM. The figures for the Ki in assay [3], in assay [4] and in assay [6] were 52.3 nM, 1.24 nM and 211 nM, respectively.
